Source: PubChem BioAssay
Records with an inconclusive call do not appear.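 Rule for the calls, unless noted: active = viability increase at or above a cutoff of the median across tested compounds plus 3 SD (cut at about 8.5% in these data, passing the limit was not always enough); inconclusive = some gains above the cutoff, reason not given; inactive = the rest.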

Columns and labels:
[1] = S. cerevisiae growth inhibition in permissive medium (OD615), pilot counter-assay for S. cerevisiae lifespan shortening project, permissive growth control (AID 705;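 active = growth inhibition above 25% in both replicates, a cutoff set 3 SD above the mean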); conditions: OD615, 24 h, at 10 µM, hits give high values
Outline: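 System – S. cerevisiae with engineered DeaD lifespan system · Buffer or medium – SC raffinose/galactose permissive medium · Schedule – cells pre-grown 4 h, then 24 h compound exposure, 30 °C humidified · Technique – culture turbidity as optical density at 615 nm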

[2] = S. cerevisiae growth inhibition in restrictive medium, OD615, pilot screen, restrictive growth control, yeast lifespan reduction project (AID 706;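 active = growth inhibition above a set limit, 3 SD over mean compound inhibition, in both replicates, cut at about 43% in these data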;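 note: modified DeaD lifespan yeast strain shifted to restrictive glucose medium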); conditions: OD615, 48 h, at 10 µM, hits give high values
Outline: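 Material: engineered S. cerevisiae DeaD strain / Medium: glucose-based CSMM-D restrictive medium / Compound: single dose of 10 µM compound final, 0.25% DMSO / Timing: 4 h pre-incubation, 48 h exposure at 30 °C / Technique: OD615 absorbance reading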

[3] = doxorubicin toxicity protection in MRP-1 cells – H69AR cells, CellTiter-Glo, duplicate, MRP-1 activator project, pilot screen (AID 807); conditions: H69AR viability with doxorubicin, CellTiter-Glo luminescence; at 10 µM; hits give high values;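 note: compound pretreatment 18-22 h then 72 h combined with doxorubicin; 0% = doxorubicin alone and 100% = vehicle without doxorubicin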
[4] = viability of HCT116 without oncogenic beta-catenin – human colon tumor cells, pilot screen (AID 823;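 active = cell viability at or below a set limit in both duplicate runs, the limit being the all-compound median minus 4 SD, cut at about 23% in these data, passing the limit was not always enough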;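 note: 0% = wells killed by 20 µM Hyamine and 100% = untreated DMSO cell wells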); conditions: HCT116 beta-catenin knockout viability, CellTiter-Glo, 60 h; at 10 µM; hits give low values
[5] = viability of PTEN-null HCT116 cells – cell-based, HCT116 clonal line, CellTiter-Glo, pilot screen (AID 824;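 active = viability at or below 27.92% in each of two runs, the all-compound median minus 4 SD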;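 note: 0% = 20 µM Hyamine control and 100% = vehicle cell control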); conditions: HCT116 PTEN-deleted viability, 60 h, at 10 µM, hits give low values
[6] = RAM pathway blockade in budding yeast – dse1pr::URA3 reporter, 5-FOA selection, pilot screen (AID 869;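 active = inhibition over a set limit, the all-compound mean plus 3 SD, in both replicate runs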;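 note: 0% = DMSO wells with no growth and 100% = 10 µM 1-NA-PP1 with full growth; RAM network block rescues cells from 5-FOA so hits raise OD615 growth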); conditions: S. cerevisiae dse1pr::URA3 5-FOA growth, OD615, 2 d; at 10 µM; hits give high values; strain carries analog-sensitive mutant Cbk1 kinase
[7] = RAM signaling pathway blockade in yeast – S. cerevisiae, Pdr1DBD-CYC8 efflux-inhibited sensitized strain, primary screen (AID 1298;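 active = RAM network inhibition above 8.4% in each of two replicates, 3 SD over the compound average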;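 note: 0% = DMSO untreated cells without growth and 100% = 10 µM 1-NA-PP1 full growth; higher means more yeast growth rescued from 5-FOA killing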); conditions: S. cerevisiae cbk1-as DSE1-URA3 strain, 5-FOA growth OD615, 2 d; at 50 µM; hits give high values

COc1ccccc1-c1c(C)nn2c(N3CCN(c4ccccc4OC)CC3)cc(C)nc12
inactive: growth inhibition [1] -0.095% | growth inhibition [2] 6.77% | viability increase [3] -1.57% | viability [4] 60.7% | viability [5] 63.2% | inhibition [6] 0.775% | RAM network inhibition [7] 1.3%

O=C(NCc1ccco1)c1cnccn1
inactive: growth inhibition [1] 3.99% | growth inhibition [2] 5.22% | viability increase [3] -2.25% | viability [4] 98.7% | viability [5] 101% | inhibition [6] 2.81% | RAM network inhibition [7] -0.25%

O=S(=O)(CCc1ccccc1)N1CCOCC1
inactive: growth inhibition [1] 1.85% | growth inhibition [2] -1.08% | viability increase [3] -1.35% | viability [4] 106% | viability [5] 103% | inhibition [6] 0.8% | RAM network inhibition [7] 2.83%

Cc1cccc(NC(=O)c2ccc(S(=O)(=O)N3CCCCC3)cc2)n1
inactive: growth inhibition [1] -8.26% | growth inhibition [2] -4% | viability increase [3] 1.43% | viability [4] 94.5% | viability [5] 87% | inhibition [6] -0.09% | RAM network inhibition [7] 0.16%

O=C(CN1C(=O)COc2ccccc21)Nc1ccc(F)cc1
inactive: growth inhibition [1] -5.98% | growth inhibition [2] 6.11% | viability increase [3] -5.59% | viability [4] 106% | viability [5] 91.6% | inhibition [6] 1.26% | RAM network inhibition [7] 0.3%

CCCSCCCNC(=O)Cn1cc2c(n1)CCCCC2
inactive: growth inhibition [1] -3.9% | growth inhibition [2] 5.24% | viability increase [3] -2.42% | viability [4] 94% | viability [5] 93.2% | inhibition [6] -0.37% | RAM network inhibition [7] 3.05%

O=C1c2oc3ccc(F)cc3c(=O)c2C(c2ccc(F)cc2)N1CCCN1CCOCC1 (stereo not drawn)
inactive: growth inhibition [1] -1.14% | growth inhibition [2] 6.59% | viability increase [3] 0.11% | viability [4] 106% | viability [5] 97.5% | inhibition [6] 1.92% | RAM network inhibition [7] -0.47%

COc1ccc(OC)c(NC(=O)CNC(=O)Cn2ccc3ccccc3c2=O)c1
inactive: growth inhibition [1] -9.38% | growth inhibition [2] 10.5% | viability increase [3] -1.6% | viability [4] 104% | viability [5] 90.5% | inhibition [6] 3.29% | RAM network inhibition [7] -0.05%

N#Cc1c2n(c3c(=O)n(Cc4ccc(Cl)cc4)cnc13)CCCC2
inactive: growth inhibition [1] -12.5% | growth inhibition [2] -5.03% | viability increase [3] 1.08% | viability [4] 93.8% | viability [5] 87% | inhibition [6] 0.755% | RAM network inhibition [7] 4.22%

CC1CC(C)CN(CCCNC(=O)CNC(=O)Cn2ccc3ccccc3c2=O)C1 (stereo not drawn)
inactive: growth inhibition [1] -3% | growth inhibition [2] -19.7% | viability increase [3] -0.78% | viability [4] 104% | viability [5] 98.9% | inhibition [6] 0.76% | RAM network inhibition [7] 2.22%

CCOc1ccc(C(=O)Nc2cc(C)c3c(=O)oc4ccccc4c3n2)cc1
inactive: growth inhibition [1] -0.2% | growth inhibition [2] 9.54% | viability increase [3] -7.84% | viability [4] 65% | viability [5] 40.8% | inhibition [6] 1.54% | RAM network inhibition [7] 1.29%

Cc1ccccc1-c1nc(CN2CCC(C(=O)O)CC2)c(C)o1
inactive: growth inhibition [1] 1.1% | growth inhibition [2] -0.365% | viability increase [3] -0.95% | viability [4] 103% | viability [5] 93.9% | inhibition [6] 0% | RAM network inhibition [7] 0.11%

CCN1CCN(c2ncnc3c2cnn3-c2ccccc2)CC1
inactive: growth inhibition [1] -13.8% | growth inhibition [2] -7.68% | viability increase [3] 1.69% | viability [4] 102% | viability [5] 89.8% | inhibition [6] 1.7% | RAM network inhibition [7] 2.03%

CCOC(=O)N1CCN(CC(=O)c2ccc3c(c2)CCN3C(C)=O)CC1
inactive: growth inhibition [1] 0.355% | growth inhibition [2] -1.94% | viability increase [3] -1.31% | viability [4] 100% | viability [5] 96.6% | inhibition [6] 2.14% | RAM network inhibition [7] 6.23%

Cc1nc2c(c(C)nn2-c2ccccc2)c(C)c1Cl
inactive: growth inhibition [1] -4.98% | growth inhibition [2] -5.5% | viability increase [3] -2.73% | viability [4] 88.6% | viability [5] 87.9% | inhibition [6] 3.09% | RAM network inhibition [7] 2.46%

O=C(Cn1cnc2c(cnn2-c2ccc(F)cc2)c1=O)NCCc1ccccc1
inactive: growth inhibition [1] -1.94% | growth inhibition [2] -1.9% | viability increase [3] 1.69% | viability [4] 97.6% | viability [5] 95.7% | inhibition [6] 3.04% | RAM network inhibition [7] 6.6%

Fc1ccccc1COc1ccc(/C=N/n2cnnc2)cc1
inactive: growth inhibition [1] 3.41% | growth inhibition [2] 23.7% | viability increase [3] -1.78% | viability [4] 102% | viability [5] 95.4% | inhibition [6] 2.11% | RAM network inhibition [7] 2.09%

C(#Cc1ccc(C#CCN2CCOCC2)cc1)CN1CCOCC1
inactive: growth inhibition [1] -17.1% | growth inhibition [2] -9.67% | viability increase [3] -0.83% | viability [4] 85.8% | viability [5] 87.2% | inhibition [6] 1.15% | RAM network inhibition [7] 3.18%

CCOC(=O)CSC1=C(C#N)C(c2ccc(Cl)cc2)CC(=O)N1 (stereo not drawn)
inactive: growth inhibition [1] -15.6% | growth inhibition [2] -15.6% | viability increase [3] 0.52% | viability [4] 87.8% | viability [5] 82.5% | inhibition [6] 0.69% | RAM network inhibition [7] 0.53%

Cc1nc2ccc(S(=O)(=O)NC(C(=O)N3CCCCCC3)C(C)C)cc2s1 (stereo not drawn)
inactive: growth inhibition [1] -11.3% | growth inhibition [2] -4.58% | viability increase [3] -1.12% | viability [4] 97.5% | viability [5] 87.8% | inhibition [6] 2.01% | RAM network inhibition [7] 2.77%

CC(C)N(Cc1nc(-c2ccc(Cl)cc2)no1)C(=O)CCC1CCCC1
inactive: growth inhibition [1] -13.1% | growth inhibition [2] -14.6% | viability increase [3] -0.03% | viability [4] 70.3% | viability [5] 74.4% | inhibition [6] 0.865% | RAM network inhibition [7] 8.34%

CCCCCn1c(CN2CC(C)OC(C)C2)nc2c1c(=O)n(C)c(=O)n2C (stereo not drawn)
inactive: growth inhibition [1] -9.73% | growth inhibition [2] 0.38% | viability increase [3] -1.22% | viability [4] 95.3% | viability [5] 86.6% | inhibition [6] 1.86% | RAM network inhibition [7] 1.97%

C=CCn1c(CCCNC(=O)C(C)(C)C)nc2ccccc21
inactive: growth inhibition [1] -10.7% | growth inhibition [2] -20.9% | viability increase [3] -1.33% | viability [4] 99.7% | viability [5] 96.1% | inhibition [6] 0.295% | RAM network inhibition [7] 5.54%

CC(=O)CCC(=O)NCCc1ccccc1F
inactive: growth inhibition [1] -5.29% | growth inhibition [2] 9.55% | viability increase [3] 0.02% | viability [4] 94.8% | viability [5] 97.2% | inhibition [6] 0.02% | RAM network inhibition [7] 0.25%
